Laboratory results taken from ChEMBL document CHEMBL4312030, “Synthesis, biological evaluation, and docking study of indole aryl sulfonamides as aromatase inhibitors” (Eur J Med Chem, 2020).
The source made the active and inactive calls. No cut-off for these calls is given here.

Key:
Aromatase [1] = target: T1, Aromatase (Homo sapiens, UniProt P11511); experiment: Inhibition of recombinant human aromatase at 1 uM preincubated for 10 mins followed by substrate and beta-NADP+ addition and measured for 60 mins by fluorimetric assay relative to letrozole; details: 1 h
T1 sequence (P11511 whole entry): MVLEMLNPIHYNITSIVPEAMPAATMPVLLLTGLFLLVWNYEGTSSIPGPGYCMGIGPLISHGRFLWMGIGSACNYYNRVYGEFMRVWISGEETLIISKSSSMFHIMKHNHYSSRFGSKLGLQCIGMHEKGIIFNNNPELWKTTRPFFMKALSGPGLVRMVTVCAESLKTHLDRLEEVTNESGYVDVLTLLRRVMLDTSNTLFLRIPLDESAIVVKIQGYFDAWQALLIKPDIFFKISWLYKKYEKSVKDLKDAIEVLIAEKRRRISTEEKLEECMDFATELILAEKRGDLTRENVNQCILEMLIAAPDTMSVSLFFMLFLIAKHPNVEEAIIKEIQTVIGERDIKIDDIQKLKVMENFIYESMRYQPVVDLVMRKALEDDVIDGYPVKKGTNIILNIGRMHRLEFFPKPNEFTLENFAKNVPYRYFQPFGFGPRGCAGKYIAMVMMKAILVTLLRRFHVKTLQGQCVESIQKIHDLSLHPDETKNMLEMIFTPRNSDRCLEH
Summary of the method: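 Fluorimetric kit assay with recombinant human aromatase plus NADPH generating system; compounds at 1 µM final (from 5X in ACN; solvent 0.5% ACN), preincubated 10 min at 37°C.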

MCF7 [2] = experiment: Cytotoxicity against human MCF7 cells assessed as active metabolizing cells at 250 uM after 48 hrs by MTT assay relative to control; type: functional
Summary of the method: (§1)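 MCF7 cells in DMEM high glucose with 10% FBS, 1% pen/strep, seeded 1x10⁴/well, adhered 24 h, then treated 0-250 µM for 24, 48 or 72 h. MTT (1 mg/ml, 1:10 in fresh medium) 4 h at 37°C, 5% CO₂; formazan dissolved in DMSO, OD 540 nm. Expressed as % of DMSO-treated cells (final DMSO <0.2%); three experiments in triplicate (n=9).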

MCF7 [3] = experiment: Cytotoxicity against human MCF7 cells assessed as cell metabolic activity at 250 uM after 24 hrs by MTT assay relative to control; type: functional; summary of the method: as §1
MCF7 [4] = experiment: Cytotoxicity against human MCF7 cells assessed as cell metabolic activity at 10 uM after 48 hrs by MTT assay relative to control; type: functional; summary of the method: as §1
MCF7 [5] = experiment: Cytotoxicity against human MCF7 cells assessed as cell metabolic activity after 24 hrs by MTT assay relative to control; type: functional; summary of the method: as §1
Aromatase [6] = target: T1, Aromatase; experiment: Inhibition of recombinant human aromatase preincubated for 10 mins followed by substrate and beta-NADP+ addition and measured for 60 mins by fluorimetric assay
Summary of the method: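 Recombinant human aromatase with NADPH generating system, preincubated 10 min at 37°C with inhibitor at 0.01-100 µM final (5X stocks 0.05-500 µM in ACN). Fluorogenic substrate/β-NADP+ added; fluorescence Ex/Em 488/527 nm kinetic 60 min. IC50 from fitted multi-point dose-response curves; mean of triplicate ± RSD.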

MCF7 [7] = experiment: Cytotoxicity against human MCF7 cells assessed as active metabolizing cells at 100 uM after 48 hrs by MTT assay relative to control; type: functional; summary of the method: as §1
MCF7 [8] = experiment: Cytotoxicity against human MCF7 cells assessed as reduction in cell viability after 72 hrs by MTT assay; type: functional, cell-based; summary of the method: as §1
MCF7 [9] = experiment: Cytotoxicity against human MCF7 cells assessed as LDH release up to 250 uM after 24 hrs by CytoTox 96 Non-Radioactive assay relative to control; type: functional
Summary of the method: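 MCF7 cells (DMEM high glucose, 10% FBS, 1% pen/strep) seeded 1x10⁴/well, adhered 24 h, then exposed to 0-250 µM for 24 h. Supernatants centrifuged 450xg 4 min; LDH measured by 30-min coupled INT-to-formazan reaction, absorbance 490 and 690 nm. %LDH released = [(A490–B690)/(C–B)]×100, C = positive control cell lysate.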

MCF7 [10] = experiment: Cytotoxicity against human MCF7 cells assessed as reduction in cell viability at 100 uM after 24 to 72 hrs by MTT assay; type: functional, cell-based; summary of the method: as §1

| SMILES | inhibition at 1 µM (Aromatase [1]) | Activity (MCF7 [4]) | Activity (MCF7 [5]) | IC50 (Aromatase [6]) | Activity (MCF7 [9]) | further results |
| --- | --- | --- | --- | --- | --- | --- |
| Cc1ccc(S(=O)(=O)NCc2ccc3[nH]ccc3c2)cc1 | 33.4% | – | – | – | – | – |
| Cc1ccc(S(=O)(=O)Nc2ccc3[nH]ccc3c2)cc1[N+](=O)[O-] | 12.8% | – | – | – | – | – |
| O=S(=O)(Cc1ccccc1)Nc1ccc2cc[nH]c2c1 | 15.3% | – | – | – | – | – |
| Cc1ccc(S(=O)(=O)NCCc2c[nH]c3ccccc23)cc1[N+](=O)[O-] | 30.6% | – | – | – | – | – |
| O=[N+]([O-])c1cccc(S(=O)(=O)Nc2ccc3cc[nH]c3c2)c1 | 18.6% | – | – | – | – | – |
| O=S(=O)(Cc1ccccc1)Nc1ccc2[nH]ccc2c1 | 129% | 40 - 45% | 45% | 160 nM | 35 - 40% | Activity (MCF7 [2]): 20.08%; Activity (MCF7 [3]): 38.62%; Activity (MCF7 [7]): 19.53%; inhibition (MCF7 [8]): Dose-dependent effect |
| O=S(=O)(NCCc1c[nH]c2ccccc12)c1ccccc1 | 110% | 40 - 45% | 45% | 200 nM | 35 - 40% | inhibition (MCF7 [10]): Active |
| N#Cc1ccc(S(=O)(=O)NCCc2c[nH]c3ccccc23)c(Cl)c1 | 19.7% | – | – | – | – | – |
| O=S(=O)(Cc1ccccc1)NCc1ccc2[nH]ccc2c1 | 16.4% | – | – | – | – | – |
| Cc1ccc(S(=O)(=O)Nc2ccc3cc[nH]c3c2)cc1 | 83.2% | 40 - 45% | 45% | 490 nM | 35 - 40% | Activity (MCF7 [2]): 22.08%; Activity (MCF7 [3]): 36.63%; Activity (MCF7 [7]): 20.78%; inhibition (MCF7 [8]): Dose-dependent effect |
| Cc1ccc(S(=O)(=O)NCCc2c[nH]c3ccccc23)cc1 | 43.5% | – | – | – | – | – |
| O=S(=O)(NCc1ccc2[nH]ccc2c1)c1ccccc1 | 20.7% | – | – | – | – | – |
| O=S(=O)(Cc1ccccc1)NCCc1c[nH]c2ccccc12 | 75.2% | 40 - 45% | 45% | 750 nM | 35 - 40% | inhibition (MCF7 [10]): Active |
